Results from ChEMBL document CHEMBL2062435, “Synthesis and in vitro antibacterial activity of gemifloxacin derivatives containing a substituted benzyloxime moiety” (2012).

Columns and labels:
Assay type in all cases: functional
[1] = test system: Staphylococcus aureus; test: Antimicrobial activity against extended spectrum beta-lactamases-producing methicillin-sensitive Staphylococcus aureus 10-13 after 18-24 hrs by two-fold serial dilution method
How it was run: (§1)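 Agar-medium twofold serial dilution against Gram-positive and Gram-negative strains; MIC taken as the lowest compound concentration giving complete inhibition of bacterial growth after incubation at 35 °C for 18-24 h.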

[2] = test system: Enterococcus faecalis; test: Antimicrobial activity against Enterococcus faecalis 10-6 after 18-24 hrs by two-fold serial dilution method; how it was run: as §1
[3] = test system: Staphylococcus epidermidis; test: Antimicrobial activity against extended spectrum beta-lactamases-producing methicillin-resistant Staphylococcus epidermidis 10-13 after 18-24 hrs by two-fold serial dilution method
How it was run: (§2)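 Agar twofold serial dilution MIC against clinical isolates. MIC was taken as the lowest concentration giving complete inhibition of bacterial growth after incubation at 35 °C for 18-24 h.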

[4] = test system: Staphylococcus aureus; test: Antimicrobial activity against Staphylococcus aureus ATCC […] after 18-24 hrs by two-fold serial dilution method; how it was run: as §1
[5] = test system: Pseudomonas aeruginosa; test: Antimicrobial activity against Pseudomonas aeruginosa 10-12 after 18-24 hrs by two-fold serial dilution method; how it was run: as §1
[6] = test system: Staphylococcus epidermidis; test: Antimicrobial activity against extended spectrum beta-lactamases-producing methicillin-sensitive Staphylococcus epidermidis 10-11 after 18-24 hrs by two-fold serial dilution method; how it was run: as §1
[7] = test system: Pseudomonas aeruginosa; test: Antimicrobial activity against extended spectrum beta-lactamases-producing Pseudomonas aeruginosa 10-9 after 18-24 hrs by two-fold serial dilution method; how it was run: as §1
[8] = test system: Enterococcus faecalis; test: Antimicrobial activity against Enterococcus faecalis 10-7 after 18-24 hrs by two-fold serial dilution method; how it was run: as §1
[9] = test system: Klebsiella pneumoniae; test: Antimicrobial activity against extended spectrum beta-lactamases-producing Klebsiella pneumoniae 10-2 after 18-24 hrs by two-fold serial dilution method; how it was run: as §1
[10] = test system: Staphylococcus epidermidis; test: Antimicrobial activity against extended spectrum beta-lactamases-producing methicillin-sensitive Staphylococcus epidermidis 10-15 after 18-24 hrs by two-fold serial dilution method; how it was run: as §1
[11] = test system: Klebsiella pneumoniae; test: Antimicrobial activity against extended spectrum beta-lactamases-producing Klebsiella pneumoniae 10-1 after 18-24 hrs by two-fold serial dilution method; how it was run: as §1
[12] = test system: Pseudomonas aeruginosa; test: Antimicrobial activity against extended spectrum beta-lactamases-producing Pseudomonas aeruginosa 10-18 after 18-24 hrs by two-fold serial dilution method; how it was run: as §1
[13] = test system: Staphylococcus aureus; test: Antimicrobial activity against extended spectrum beta-lactamases-producing methicillin-resistant Staphylococcus aureus 10-11 after 18-24 hrs by two-fold serial dilution method; how it was run: as §2
[14] = test system: Staphylococcus aureus; test: Antimicrobial activity against extended spectrum beta-lactamases-producing methicillin-sensitive Staphylococcus aureus 10-14 after 18-24 hrs by two-fold serial dilution method; how it was run: as §1
[15] = test system: Enterococcus faecium; test: Antimicrobial activity against Enterococcus faecium 10-5 after 18-24 hrs by two-fold serial dilution method; how it was run: as §1
[16] = test system: Escherichia coli; test: Antimicrobial activity against extended spectrum beta-lactamases-producing Escherichia coli 10-2 after 18-24 hrs by two-fold serial dilution method; how it was run: as §1
[17] = test system: Streptococcus pneumoniae; test: Antimicrobial activity against extended spectrum beta-lactamases-producing Streptococcus pneumoniae 10-4 after 18-24 hrs by two-fold serial dilution method; how it was run: as §1
[18] = test system: Pseudomonas aeruginosa; test: Antimicrobial activity against extended spectrum beta-lactamases-producing Pseudomonas aeruginosa 10-5 after 18-24 hrs by two-fold serial dilution method; how it was run: as §1
[19] = test system: Escherichia coli; test: Antimicrobial activity against Escherichia coli 10-2 after 18-24 hrs by two-fold serial dilution method; how it was run: as §1
[20] = test system: Pseudomonas aeruginosa; test: Antimicrobial activity against extended spectrum beta-lactamases-producing Pseudomonas aeruginosa 10-15 after 18-24 hrs by two-fold serial dilution method; how it was run: as §1
[21] = test system: Escherichia coli; test: Antimicrobial activity against Escherichia coli ATCC 25922 after 18-24 hrs by two-fold serial dilution method; how it was run: as §1
[22] = test system: Escherichia coli; test: Antimicrobial activity against Escherichia coli 10-1 after 18-24 hrs by two-fold serial dilution method; how it was run: as §1
[23] = test system: Staphylococcus aureus; test: Antimicrobial activity against extended spectrum beta-lactamases-producing methicillin-resistant Staphylococcus aureus 10-15 after 18-24 hrs by two-fold serial dilution method; how it was run: as §2
[24] = test system: Klebsiella pneumoniae; test: Antimicrobial activity against Klebsiella pneumoniae 10-2 after 18-24 hrs by two-fold serial dilution method; how it was run: as §1
[25] = test system: Enterococcus faecium; test: Antimicrobial activity against Enterococcus faecium 10-9 after 18-24 hrs by two-fold serial dilution method; how it was run: as §1
[26] = test system: Escherichia coli; test: Antimicrobial activity against extended spectrum beta-lactamases-producing Escherichia coli 10-3 after 18-24 hrs by two-fold serial dilution method; how it was run: as §1
[27] = test system: Klebsiella pneumoniae; test: Antimicrobial activity against extended spectrum beta-lactamases-producing Klebsiella pneumoniae 10-3 after 18-24 hrs by two-fold serial dilution method; how it was run: as §1
[28] = test system: Streptococcus pneumoniae; test: Antimicrobial activity against extended spectrum beta-lactamases-producing Streptococcus pneumoniae 10-1 after 18-24 hrs by two-fold serial dilution method; how it was run: as §1
[29] = test system: Escherichia coli; test: Antimicrobial activity against Escherichia coli 10-3 after 18-24 hrs by two-fold serial dilution method; how it was run: as §1
[30] = test system: Staphylococcus epidermidis; test: Antimicrobial activity against extended spectrum beta-lactamases-producing methicillin-resistant Staphylococcus epidermidis 10-10 after 18-24 hrs by two-fold serial dilution method; how it was run: as §2
[31] = test system: Enterococcus faecalis; test: Antimicrobial activity against Enterococcus faecalis 10-5 after 18-24 hrs by two-fold serial dilution method; how it was run: as §1
[32] = test system: Escherichia coli; test: Antimicrobial activity against extended spectrum beta-lactamases-producing Escherichia coli 10-4 after 18-24 hrs by two-fold serial dilution method; how it was run: as §1
[33] = test system: Pseudomonas aeruginosa; test: Antimicrobial activity against extended spectrum beta-lactamases-producing Pseudomonas aeruginosa 10-20 after 18-24 hrs by two-fold serial dilution method; how it was run: as §1
[34] = test system: Klebsiella pneumoniae; test: Antimicrobial activity against Klebsiella pneumoniae 10-4 after 18-24 hrs by two-fold serial dilution method; how it was run: as §1
[35] = test system: Klebsiella pneumoniae; test: Antimicrobial activity against Klebsiella pneumoniae 10-3 after 18-24 hrs by two-fold serial dilution method; how it was run: as §1
[36] = test system: Staphylococcus epidermidis; test: Antimicrobial activity against extended spectrum beta-lactamases-producing methicillin-sensitive Staphylococcus epidermidis 10-13 after 18-24 hrs by two-fold serial dilution method; how it was run: as §1

Row | SMILES | MIC [1] [µg/mL] | MIC [2] [µg/mL] | MIC [3] [µg/mL] | MIC [4] [µg/mL] | MIC [5] [µg/mL] | MIC [6] [µg/mL] | MIC [7] [µg/mL] | MIC [8] [µg/mL] | MIC [9] [µg/mL] | MIC [10] [µg/mL] | MIC [11] [µg/mL] | MIC [12] [µg/mL] | MIC [13] [µg/mL] | MIC [14] [µg/mL] | MIC [15] [µg/mL] | MIC [16] [µg/mL] | MIC [17] [µg/mL] | MIC [18] [µg/mL] | MIC [19] [µg/mL] | MIC [20] [µg/mL] | other results
1 | CS(=O)(=O)O.NCC1CN(c2nc3c(cc2F)c(=O)c(C(=O)O)cn3C2CC2)C/C1=N\OCc1cc2c(cc1Cl)OCO2 (racemic) | 0.03 | 8 | 2 | 0.015 | 8 | 0.25 | 8 | 4 | > 128 | 2 | > 128 | 16 | 2 | 0.06 | 8 | 128 | 2 | 8 | 16 | 32 | MIC [21]: 0.25 µg/mL; MIC [22]: > 128 µg/mL; MIC [23]: 1 µg/mL; MIC [24]: > 128 µg/mL; MIC [25]: 8 µg/mL; MIC [26]: > 128 µg/mL; MIC [27]: > 128 µg/mL; MIC [28]: 0.5 µg/mL; MIC [29]: 16 µg/mL; MIC [30]: 2 µg/mL; MIC [31]: 1 µg/mL; MIC [32]: 8 µg/mL; MIC [33]: 4 µg/mL; MIC [34]: 128 µg/mL; MIC [35]: 8 µg/mL; MIC [36]: 8 µg/mL
2 | COc1cc(CO/N=C2\CN(c3nc4c(cc3F)c(=O)c(C(=O)O)cn4C3CC3)CC2CN)cc(OC)c1OC.CS(=O)(=O)O (racemic) | 1 | 4 | 0.5 | 0.125 | 0.125 | 8 | 8 | 2 | > 128 | 8 | > 128 | 4 | 2 | 0.125 | 8 | > 128 | 8 | 8 | 16 | 8 | MIC [21]: 0.5 µg/mL; MIC [22]: 128 µg/mL; MIC [23]: 0.25 µg/mL; MIC [24]: > 128 µg/mL; MIC [25]: 8 µg/mL; MIC [26]: 16 µg/mL; MIC [27]: > 128 µg/mL; MIC [28]: 1 µg/mL; MIC [29]: 16 µg/mL; MIC [30]: 2 µg/mL; MIC [31]: 1 µg/mL; MIC [32]: 8 µg/mL; MIC [33]: 0.5 µg/mL; MIC [34]: > 128 µg/mL; MIC [35]: 8 µg/mL; MIC [36]: 2 µg/mL
